Test results as given in ChEMBL document CHEMBL2029222, “Synthesis and biological evaluation of a class of 5-benzylidene-2-phenyl-thiazolinones as potent 5-lipoxygenase inhibitors” (Bioorg Med Chem, 2012).

Assays:
U-937 [1] = test: Cytotoxicity against human U937 cells assessed as cell viability after 48 hrs by WST-1 assay; type: cell-based; conditions: U-937, 48 h
In short: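 U937 cells (10^4 per well, RPMI with 10% FCS, 37 °C, 5% CO2) treated with increasing compound concentrations for 48 h in 10% FCS; mitochondrial metabolic activity read by WST-1 kit protocol. IC50 for viability loss; at least three experiments, mean ± SE.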

U-937 [2] = test: Cytotoxicity against human U937 cells assessed as LDH leakage at 30 uM after 48 hrs by microplate reader assay relative to control; type: cell-based; conditions: u-937, 48 h
[3] = biological target: T1, Polyunsaturated fatty acid 5-lipoxygenase (Homo sapiens) (UniProt P09917); test: Inhibition of 5-lipoxygenase in human polynuclear leukocytes assessed as residual activity at 1 uM preincubated for 15 mins measured after 10 mins by HPLC analysis relative to control; type: cell-based
T1 sequence (whole entry): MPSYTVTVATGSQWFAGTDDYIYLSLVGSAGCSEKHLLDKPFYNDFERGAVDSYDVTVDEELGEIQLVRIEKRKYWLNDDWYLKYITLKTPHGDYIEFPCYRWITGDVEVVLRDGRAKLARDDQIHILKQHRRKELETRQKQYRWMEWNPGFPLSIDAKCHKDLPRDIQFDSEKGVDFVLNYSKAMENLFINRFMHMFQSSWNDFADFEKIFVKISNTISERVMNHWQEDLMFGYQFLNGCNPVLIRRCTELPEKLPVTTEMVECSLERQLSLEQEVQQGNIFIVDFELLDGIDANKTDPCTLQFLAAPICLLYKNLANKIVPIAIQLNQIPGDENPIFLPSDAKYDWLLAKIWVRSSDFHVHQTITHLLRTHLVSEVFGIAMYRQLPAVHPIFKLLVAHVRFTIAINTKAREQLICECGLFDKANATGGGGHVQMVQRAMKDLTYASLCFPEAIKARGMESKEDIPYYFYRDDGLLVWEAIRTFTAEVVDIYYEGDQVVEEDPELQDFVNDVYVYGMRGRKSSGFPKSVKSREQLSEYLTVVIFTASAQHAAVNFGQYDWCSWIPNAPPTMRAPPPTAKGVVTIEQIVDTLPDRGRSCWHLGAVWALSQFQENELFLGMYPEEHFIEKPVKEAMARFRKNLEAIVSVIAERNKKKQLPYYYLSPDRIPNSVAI
In short: (§1)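 Freshly isolated human PMNL (5 × 10^6 per mL PBS pH 7.4, 1 mg/mL glucose, 1 mM CaCl2) preincubated with compounds 15 min at 37 °C, then stimulated with A23187 (2.5 µM) plus AA (20 µM) for 10 min. Methanol stop, PGB1 internal standard; LTB4, all-trans isomers and 5-H(P)ETE per 10^6 cells by HPLC. n≥3, mean ± SE.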

[4] = biological target: T1, Polyunsaturated fatty acid 5-lipoxygenase (Homo sapiens); test: Inhibition of 5-lipoxygenase in cell free S100 freshly isolated human PMNL cells assessed as assessed as residual activity at 10 uM preincubated for 15 mins measured after 10 mins by HPLC analysis relative to control
In short: (§2)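 Human donor PMNL in PBS with 1 mM EDTA plus protease inhibitors, sonicated, spun 100,000g 70 min at 4 °C. S100 equivalent to 7.5 × 10^6 cells in PBS pH 7.4, 1 mM EDTA, 1 mM ATP; compound or DMSO 15 min at 4 °C, then 20 µM AA plus 2 mM CaCl2, 10 min at 37 °C. Methanol stop; products by HPLC; n≥3, mean ± SE.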

[5] = biological target: T2, Polyunsaturated fatty acid 5-lipoxygenase (Homo sapiens, UniProt P09917); test: Inhibition of 5-lipoxygenase in cell free S100 freshly isolated human PMNL cells assessed as inhibition of 5-LO product formation preincubated for 15 mins measured after 10 mins by HPLC analysis
T2 sequence (P09917 whole entry): T1 sequence (whole entry)

[6] = biological target: T2, Polyunsaturated fatty acid 5-lipoxygenase; test: Inhibition of 5-lipoxygenase in human polynuclear leukocytes assessed as inhibition of A23187-stimulated 5-LO product formation preincubated for 15 mins measured after 10 mins by HPLC analysis; type: cell-based
[7] = biological target: T1, Polyunsaturated fatty acid 5-lipoxygenase (Homo sapiens); test: Inhibition of 5-lipoxygenase in human polynuclear leukocytes assessed as residual activity at 10 uM preincubated for 15 mins measured after 10 mins by HPLC analysis relative to control; type: cell-based; in short: as §1
[8] = biological target: T1, Polyunsaturated fatty acid 5-lipoxygenase (Homo sapiens); test: Inhibition of 5-lipoxygenase in cell free S100 freshly isolated human PMNL cells assessed as assessed as residual activity at 1 uM preincubated for 15 mins measured after 10 mins by HPLC analysis relative to control; in short: as §2

| Structure (SMILES) | IC50 (U-937 [1]) [µM] | Activity (U-937 [2]) [%] | other results |
| --- | --- | --- | --- |
| COc1ccc(/C=C2\SC(c3ccc(Cl)cc3)=NC2=O)c2ccccc12 | > 30 | 12.2 |  |
| COc1ccc(/C=C2\SC(c3cccc(NC(=O)C45CC6CC(CC(C6)C4)C5)c3)=NC2=O)cc1 | > 30 | 8.4 |  |
| COc1ccc(/C=C2\SC(c3ccc(OC)cc3)=NC2=O)cc1 |  |  | Activity [3]: 21.4%; Activity [4]: 38.8% |
| COc1ccc(/C(C)=C2\SC(c3ccc(C)cc3)=NC2=O)cc1 | 12.1 | 106 |  |
| COc1ccc(C2=NC(=O)/C(=C/c3ccc(C)cc3)S2)cc1 | > 30 | 15.8 |  |
| COc1ccc(C2=NC(=O)/C(=C/c3cc4ccccc4[nH]3)S2)cc1 |  |  | IC50 [5]: 0.57 µM; IC50 [6]: 0.67 µM; Activity [4]: 21.4%; Activity [7]: 20.5% |
| COc1ccc(/C=C2\SC(c3ccc(N)cc3)=NC2=O)cc1 |  |  | Activity [3]: 72.9%; Activity [8]: 37.2% |
| O=C1N=C(c2ccc(Cl)cc2)S/C1=C\c1ccc(Oc2ccccc2)cc1 | > 30 | 12 |  |
| CCCOc1ccc(/C=C2\SC(c3ccc(Cl)cc3)=NC2=O)cc1 | 21.1 | 48.9 |  |
| CC(=O)N(O)C/C=C/c1cccc(Oc2ccccc2)c1 | > 30 | 0.8 | Activity [4]: < 10%; Activity [7]: < 10% |
| COc1ccc(/C=C2\SC(c3ccc4ccccc4c3)=NC2=O)cc1 | > 30 | 4.1 |  |
| COc1ccc(/C=C2\SC(c3ccc(C)cc3)=NC2=O)cc1 | > 30 | 2.7 |  |
